Laboratory results reported in ChEMBL document CHEMBL1121658, “Novel immunosuppressive agents. Potent immunological activity of some bensothiopyrano [4,3-c]pyrazol-3-ones” (J Med Chem, 1981).

How the values were obtained:
[1] = Acid dissociation constant was determined; type: ADME
Summary of the method: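 pKa by potentiometric titration in 2:1 dioxane-H2O (v/v) against 0.5 N NaOH; apparent pKa read as the pH at half-neutralization.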

Mus musculus [2] = organism: Mus musculus; test: Compound was evaluated for the dose required to inhibit the cellular response to 50% (immune activity); type: functional
Summary of the method: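 Cellular response to EL4 in Balb/c mice measured by spleen-cell lysis of 51Cr-labeled EL4 cells (3 h, 37 °C). Mice were given oral daily doses from day 0 to day 9 at several levels, tested up to 300 mg/kg. ED50 was obtained by linear interpolation between the doses giving above and below 50% inhibition.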

Mus musculus [3] = organism: Mus musculus; test: Compound was evaluated for the dose required to inhibit the humoral response to 50% (immune activity); type: functional
Summary of the method: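 Humoral response to EL4 in Balb/c mice measured as complement-dependent lysis titer of 51Cr-labeled EL4 cells by day-10 sera. Mice were given oral daily doses from day 0 to day 9 at several levels. ED50 was obtained by linear interpolation between the doses bracketing 50% inhibition of the control titer.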

Mus musculus [4] = test: Immunological activity in mice as the percentage of suppression of the cellular response to EI4 tumor cells at 10 mg/kg; type: functional
Summary of the method: (§1)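 Balb/c mice, groups of 10, immunized ip on day 0 with 10^7 EL4 ascites tumor cells. Dosed orally 10 mg/kg once daily days 0-9, in water with a little NaOH (circa pH 8.5); saline controls. On day 10, spleen cells (1.5×10^7 viable) incubated with 51Cr-labeled EL4 cells (0.5×10^6) for 3 h at 37 °C in 10% CO2. Lysis corrected for spontaneous release; reported as % inhibition of control lysis.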

Mus musculus [5] = test: Compound was evaluated for immunological activity in mice as the percentage of suppression of the humoral response to EI4 tumor cells at 10 mg/kg, po; Data unreliable; type: functional, organism-based; parameters: dose 10 mg/kg
Summary of the method: (§2)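 Balb/c mice, groups of 10, immunized ip on day 0 with 10^7 EL4 cells. Dosed orally 10 mg/kg once daily days 0-9, in water with a little NaOH (pH ~8.5); saline controls. Titer taken as the dilution giving 50% maximal lysis; reported as % inhibition of control titer.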

Mus musculus [6] = test: Compound was evaluated for immunological activity in mice as the percentage of suppression of the humoral response to EI4 tumor cells at 10 mg/kg, po; type: functional; summary of the method: as §2
Mus musculus [7] = test: Compound was evaluated for immunological activity in mice as the percentage of suppression of the cellular response to EI4 tumor cells at 10 mg/kg, po; type: functional; summary of the method: as §1

## Oc1c2c(nn1-c1ccccc1)-c1ccccc1SC2
[1]
  pKa: 7.48
Mus musculus [2]
  ED50: 130 mg/kg
Mus musculus [3]
  ED50: 70 mg/kg
Mus musculus [4]
  Suppression: 1%
Mus musculus [5]
  Suppression: Data unreliable

## Oc1c2c(nn1-c1ccc(Br)cc1)-c1ccccc1SC2
[1]
  pKa: 7.13
Mus musculus [2]
  ED50: 3.3 mg/kg
Mus musculus [3]
  ED50: 2 mg/kg
Mus musculus [4]
  Suppression: 84%
Mus musculus [6]
  Suppression: >90%

## Oc1c2c(nn1-c1ccccc1Cl)-c1ccccc1SC2
[1]
  pKa: 7.74
Mus musculus [4]
  Suppression: 8%
Mus musculus [6]
  Suppression: 45%

## Oc1c2c(nn1-c1ccc(Cl)cc1Cl)-c1ccccc1SC2
Mus musculus [4]
  Suppression: -4%
Mus musculus [6]
  Suppression: 20%

## Oc1c2c(nn1-c1ccc(Cl)cc1)-c1ccccc1SC2
[1]
  pKa: 7.56
Mus musculus [2]
  ED50: 2 mg/kg
Mus musculus [3]
  ED50: 0.5 mg/kg
Mus musculus [4]
  Suppression: >90%
Mus musculus [6]
  Suppression: >90%

## Cn1cnc([N+](=O)[O-])c1Sc1ncnc2[nH]cnc12 [AZATHIOPRINE]
Mus musculus [4]
  Suppression: -3%
Mus musculus [6]
  Suppression: 6%

## O=[N+]([O-])c1ccc(-n2nc3c(c2O)CSc2ccccc2-3)cc1
Mus musculus [4]
  Suppression: 27%
Mus musculus [5]
  Suppression: Data unreliable

## Oc1c2c(nn1-c1ccc(C(F)(F)F)cc1)-c1ccccc1SC2
Mus musculus [2]
  ED50: 6.5 mg/kg
Mus musculus [3]
  ED50: 6 mg/kg
Mus musculus [4]
  Suppression: 71%
Mus musculus [6]
  Suppression: >90%

## Oc1c2c(nn1-c1ccccn1)-c1ccccc1SC2
Mus musculus [4]
  Suppression: 2%
Mus musculus [6]
  Suppression: -19%

## Oc1c2c(nn1CC(F)(F)F)-c1ccccc1SC2
Mus musculus [4]
  Suppression: -2%
Mus musculus [6]
  Suppression: 17%

## [O-][S+]1Cc2c(nn(-c3ccc(Cl)cc3)c2O)-c2ccccc21 (centres undefined)
Mus musculus [4]
  Suppression: >90%
Mus musculus [6]
  Suppression: >90%

## CS(=O)(=O)c1ccc(-n2nc3c(c2O)CSc2ccccc2-3)cc1
Mus musculus [2]
  ED50: > 300 mg/kg
Mus musculus [3]
  ED50: 170 mg/kg
Mus musculus [4]
  Suppression: 1%
Mus musculus [6]
  Suppression: 28%

## Cn1nc2c(c1O)CSc1ccccc1-2
Mus musculus [4]
  Suppression: 14%
Mus musculus [6]
  Suppression: -3%

## COc1ccc(-n2nc3c(c2O)CSc2ccccc2-3)cc1
[1]
  pKa: 7.76
Mus musculus [2]
  ED50: 240 mg/kg
Mus musculus [3]
  ED50: 150 mg/kg
Mus musculus [4]
  Suppression: -11%
Mus musculus [6]
  Suppression: -6%

## Oc1c2c(nn1-c1cccc(Cl)c1Cl)-c1ccccc1SC2
[1]
  pKa: 7.28
Mus musculus [4]
  Suppression: 5%
Mus musculus [6]
  Suppression: 51%

## Oc1c2c(nn1-c1cc(Cl)cc(Cl)c1)-c1ccccc1SC2
Mus musculus [2]
  ED50: 31 mg/kg
Mus musculus [3]
  ED50: 8 mg/kg
Mus musculus [4]
  Suppression: 19%
Mus musculus [6]
  Suppression: 73%

## Oc1c2c(nn1-c1c(Cl)cccc1Cl)-c1ccccc1SC2
Mus musculus [4]
  Suppression: 1%
Mus musculus [6]
  Suppression: 4%

## Oc1c2c(nn1-c1ccc(F)cc1)-c1ccccc1SC2
Mus musculus [2]
  ED50: 5.5 mg/kg
Mus musculus [3]
  ED50: 3.3 mg/kg
Mus musculus [4]
  Suppression: 86%
Mus musculus [6]
  Suppression: >90%

## O=P1(N(CCCl)CCCl)NCCCO1 (centres undefined) [CYCLOPHOSPHAMIDE ANHYDROUS]
Mus musculus [4]
  Suppression: 52%
Mus musculus [6]
  Suppression: >90%

## Cc1ccc(-n2nc3c(c2O)CSc2ccccc2-3)cc1
[1]
  pKa: 7.64
Mus musculus [4]
  Suppression: 19%
Mus musculus [6]
  Suppression: 46%

## Oc1c2c(nn1Cc1ccccc1)-c1ccccc1SC2
Mus musculus [4]
  Suppression: -3%
Mus musculus [6]
  Suppression: 0%

## Oc1c2c(nn1-c1cccc(Cl)c1)-c1ccccc1SC2
Mus musculus [2]
  ED50: 45 mg/kg
Mus musculus [3]
  ED50: 9 mg/kg
Mus musculus [6]
  Suppression: 67%
Mus musculus [7]
  Suppression: 16%

## O=c1c2csc3ccccc3c-2nn1-c1ccc(Cl)cc1
Mus musculus [4]
  Suppression: 63%
Mus musculus [6]
  Suppression: >90%

## Sc1ncnc2nc[nH]c12 [MERCAPTOPURINE ANHYDROUS]
Mus musculus [4]
  Suppression: 63%
Mus musculus [6]
  Suppression: 52%

## Oc1c2c(nn1-c1ccc(Cl)c(Cl)c1)-c1ccccc1SC2
Mus musculus [2]
  ED50: 3 mg/kg
Mus musculus [3]
  ED50: 1 mg/kg
Mus musculus [4]
  Suppression: 62%
Mus musculus [6]
  Suppression: 87%

## Oc1[nH]nc2c1CSc1ccccc1-2
Mus musculus [4]
  Suppression: 1%
Mus musculus [5]
  Suppression: Data unreliable
